Assay [1] has as its system K562. Briefly: Cytotoxicity against human K562 cells after 48 hrs by MTT assay. In kind it is functional, cell-based. The note with it: K562, 48 h. Put shortly:
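K562 cells grown in DMEM with 10% FBS plus penicillin and streptomycin, humidified air, 37 °C, 5% CO2. Cells seeded in 96-well plates and exposed to compounds at varying concentrations for 48 h. Viability read by MTT. IC50 derived from inhibition rates at each concentration. Values are means of three experiments.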

The target of assay [2] is Phosphatidylinositol 4,5-bisphosphate 3-kinase catalytic subunit alpha isoform (Homo sapiens) (UniProt P42336). Nature of the assay: Inhibition of PI3Kalpha at 20 uM after 1 hr by luminescence assay. Put shortly: (§1)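 Kinase incubated with substrate, test compound and ATP in a final buffer of 25 mM HEPES. Controls were staurosporine for Abl and PI103 for PI3K.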
Chain of Phosphatidylinositol 4,5-bisphosphate 3-kinase catalytic subunit alpha isoform (Homo sapiens) (P42336 whole entry, canonical isoform): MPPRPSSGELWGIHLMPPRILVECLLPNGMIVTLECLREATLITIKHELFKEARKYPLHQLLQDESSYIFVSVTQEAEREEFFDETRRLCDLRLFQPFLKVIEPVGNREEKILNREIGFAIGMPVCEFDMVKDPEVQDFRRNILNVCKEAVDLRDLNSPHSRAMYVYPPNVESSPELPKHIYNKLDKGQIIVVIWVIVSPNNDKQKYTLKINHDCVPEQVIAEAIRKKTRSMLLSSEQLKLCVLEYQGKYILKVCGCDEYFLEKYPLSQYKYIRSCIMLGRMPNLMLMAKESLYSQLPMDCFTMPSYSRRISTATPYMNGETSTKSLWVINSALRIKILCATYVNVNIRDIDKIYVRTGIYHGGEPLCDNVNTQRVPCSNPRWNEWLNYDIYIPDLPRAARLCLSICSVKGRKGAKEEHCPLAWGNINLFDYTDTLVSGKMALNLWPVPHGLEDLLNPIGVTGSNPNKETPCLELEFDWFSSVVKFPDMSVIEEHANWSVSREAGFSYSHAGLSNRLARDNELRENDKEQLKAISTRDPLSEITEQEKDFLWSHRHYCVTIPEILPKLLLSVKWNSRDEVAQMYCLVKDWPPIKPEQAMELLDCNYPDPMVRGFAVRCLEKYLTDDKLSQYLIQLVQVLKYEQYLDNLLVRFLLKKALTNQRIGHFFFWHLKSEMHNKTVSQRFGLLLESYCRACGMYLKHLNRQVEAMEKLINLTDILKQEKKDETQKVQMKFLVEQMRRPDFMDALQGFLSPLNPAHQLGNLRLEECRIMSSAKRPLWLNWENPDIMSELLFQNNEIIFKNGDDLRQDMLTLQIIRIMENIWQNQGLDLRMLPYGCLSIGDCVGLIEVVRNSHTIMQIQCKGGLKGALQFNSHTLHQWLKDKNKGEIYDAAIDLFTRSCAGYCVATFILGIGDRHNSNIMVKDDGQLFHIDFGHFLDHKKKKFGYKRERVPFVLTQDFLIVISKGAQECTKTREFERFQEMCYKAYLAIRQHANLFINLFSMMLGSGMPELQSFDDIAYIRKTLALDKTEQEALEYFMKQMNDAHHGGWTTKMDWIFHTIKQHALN
For assay [3], the target named is Tyrosine-protein kinase ABL2 (Homo sapiens) (UniProt P42684). Briefly: Inhibition of Abl2 at 20 uM after 1 hr by luminescence assay. Put shortly: as §1
Chain of Tyrosine-protein kinase ABL2 (Homo sapiens) (P42684 whole entry): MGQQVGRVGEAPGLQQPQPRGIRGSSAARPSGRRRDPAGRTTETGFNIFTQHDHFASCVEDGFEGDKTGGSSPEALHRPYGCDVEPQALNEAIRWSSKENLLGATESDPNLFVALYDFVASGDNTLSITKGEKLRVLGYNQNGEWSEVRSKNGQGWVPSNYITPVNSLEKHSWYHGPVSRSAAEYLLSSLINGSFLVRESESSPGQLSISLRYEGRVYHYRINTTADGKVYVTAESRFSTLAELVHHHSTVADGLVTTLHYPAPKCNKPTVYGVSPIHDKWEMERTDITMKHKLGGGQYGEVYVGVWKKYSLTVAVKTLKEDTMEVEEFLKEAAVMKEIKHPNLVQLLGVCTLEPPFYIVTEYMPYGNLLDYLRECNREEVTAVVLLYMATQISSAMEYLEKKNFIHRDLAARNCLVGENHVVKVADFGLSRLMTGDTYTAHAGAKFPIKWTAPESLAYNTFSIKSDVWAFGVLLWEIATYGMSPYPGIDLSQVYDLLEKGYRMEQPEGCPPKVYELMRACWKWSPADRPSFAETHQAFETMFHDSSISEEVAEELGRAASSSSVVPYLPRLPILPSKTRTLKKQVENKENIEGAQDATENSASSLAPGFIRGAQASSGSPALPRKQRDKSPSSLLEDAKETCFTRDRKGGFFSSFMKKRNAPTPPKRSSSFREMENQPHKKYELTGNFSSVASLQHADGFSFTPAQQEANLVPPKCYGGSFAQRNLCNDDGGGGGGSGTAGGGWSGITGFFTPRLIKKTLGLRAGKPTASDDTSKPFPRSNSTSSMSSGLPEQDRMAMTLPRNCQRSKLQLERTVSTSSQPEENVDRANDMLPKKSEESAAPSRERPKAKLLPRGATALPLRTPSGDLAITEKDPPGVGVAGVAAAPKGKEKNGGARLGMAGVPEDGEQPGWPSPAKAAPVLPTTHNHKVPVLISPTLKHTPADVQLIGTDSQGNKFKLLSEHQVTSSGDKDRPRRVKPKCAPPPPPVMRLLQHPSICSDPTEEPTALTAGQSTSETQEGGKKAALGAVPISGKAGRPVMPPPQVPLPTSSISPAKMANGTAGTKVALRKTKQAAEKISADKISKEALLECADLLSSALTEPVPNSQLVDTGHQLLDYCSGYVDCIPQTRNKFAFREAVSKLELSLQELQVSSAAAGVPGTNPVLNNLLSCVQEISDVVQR
Assay [4] relates to K562. Briefly: Induction of apoptosis in human K562 cells at 5 uM after 24 hrs by annexin V-FITC/propidium iodide staining by flow cytometry. In kind it is functional, cell-based. The method, boiled down:
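K562 cells were treated for 24 h, then untreated and treated cells were collected by centrifugation and washed twice with ice-cold PBS. Phosphatidylserine surface exposure was measured by Annexin V-FITC binding, with PI staining for membrane integrity. Read-out was flow cytometry.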

Activity calls are given as the source filed them. The calls are words filed in the database; no cut-off is given here.

`O=C(CN[C@H]1CCN(S(=O)(=O)Cc2ccccc2)C1)N1CCN(Cc2ccc(F)cc2)CC1` came in with an IC50 in assay [1] of 14.3 µM. That is a double-digit micromolar value.

Consider `O=C(CN[C@H]1CCN(S(=O)(=O)Cc2ccccc2)C1)N1CCN(Cc2ccc(Cl)cc2)CC1`, for which, in assay [1], the midpoint of inhibition, the IC50, lay at 9.2 µM. This IC50 is about 1.6-fold lower than that of the compound before.

Regarding `Oc1cccc(-c2nc(N3CCOCC3)c3oc4ncccc4c3n2)c1`, the inhibition in assay [2] came out at 98.1%.

In assay [1], `O=C(CN[C@H]1CCN(S(=O)(=O)Cc2ccccc2)C1)N1CCN(Cc2cccc(F)c2)CC1` displayed a 50% inhibitory concentration (IC50) of 13.2 µM.

For `O=C(CN[C@H]1CCN(S(=O)(=O)Cc2ccccc2)C1)N1CCN(Cc2c(Cl)cccc2Cl)CC1`, the IC50 in assay [1] was 28.4 µM.

`O=C(CN[C@H]1CCN(S(=O)(=O)Cc2ccccc2)C1)N1CCN(Cc2cccc(Cl)c2)CC1` showed an IC50 in assay [1] of 8.6 µM.

`Cc1cc(C)c(CN2CCN(C(=O)CN[C@H]3CCN(S(=O)(=O)Cc4ccccc4)C3)CC2)c(C)c1` displayed an IC50 in assay [1] of 3.3 µM. The inhibition in assay [3] was 1.39%; in assay [2], 13.5%. The outcome in assay [4] was inactive.

The compound `O=C(CN[C@H]1CCN(S(=O)(=O)Cc2ccccc2)C1)N1CCN(Cc2cccc(C(F)(F)F)c2)CC1` yielded an IC50 in assay [1] of 3.6 µM. In addition, the inhibition in assay [3] amounted to 4.49%; in assay [2] it was 12.1%. The result in assay [4] was inactive.

In assay [1], `COc1ccc(CN2CCN(C(=O)CN[C@H]3CCN(S(=O)(=O)Cc4ccccc4)C3)CC2)cc1` displayed an IC50 of 50.9 µM.

For the compound `O=C(CN[C@H]1CCN(S(=O)(=O)Cc2ccccc2)C1)N1CCN(Cc2ccccc2)CC1`, the IC50 in assay [1] turned out to be 9.5 µM.

As to `Cc1ccc(NC(=O)c2ccc(CN3CCN(C)CC3)cc2)cc1Nc1nccc(-c2cccnc2)n1` [IMATINIB], 0.58 µM corresponded to half-maximal inhibition in assay [1] (IC50).

In assay [1], `O=C(CN[C@H]1CCN(S(=O)(=O)Cc2ccccc2)C1)N1CCN(Cc2ccc(Cl)cc2Cl)CC1` returned an IC50 of 4.3 µM. Besides, the figures for the inhibition in assay [3] and in assay [2] were 4.92% and 16.4%, respectively. For the same compound, the outcome in assay [4] was inactive.

The compound `O=C(CN[C@H]1CCN(S(=O)(=O)Cc2ccccc2)C1)N1CCN(Cc2c(F)cccc2Cl)CC1` registered a half-maximal inhibitory concentration (IC50) in assay [1] of 65.8 µM.

In turn, `COc1cc(CN2CCN(C(=O)CN[C@H]3CCN(S(=O)(=O)Cc4ccccc4)C3)CC2)cc(OC)c1OC` returned an IC50 in assay [1] of 93 µM.

For `COc1cccc(CN2CCN(C(=O)CN[C@H]3CCN(S(=O)(=O)Cc4ccccc4)C3)CC2)c1`, in assay [1], the IC50 came to 60.8 µM.

Regarding `O=C(CN[C@H]1CCN(S(=O)(=O)Cc2ccccc2)C1)N1CCN(Cc2ccccc2F)CC1`, the IC50 in assay [1] turned out to be 12.6 µM.

The compound `Cc1ccccc1CN1CCN(C(=O)CN[C@H]2CCN(S(=O)(=O)Cc3ccccc3)C2)CC1` displayed a half-inhibitory concentration (IC50) in assay [1] of 10.2 µM.

`COc1cc(CN2CCN(C(=O)CN[C@H]3CCN(S(=O)(=O)Cc4ccccc4)C3)CC2)cc(OC)c1` yielded an IC50 in assay [1] of 33.8 µM. Against the preceding compound, the IC50 is about 3.3-fold higher.

In assay [1], `Cc1ccc(CN2CCN(C(=O)CN[C@H]3CCN(S(=O)(=O)Cc4ccccc4)C3)CC2)cc1` had a half-maximal inhibitory concentration (IC50) of 8.2 µM. Compared with the last compound, the IC50 is about 4.1-fold lower.

For the compound `O=C(CN[C@H]1CCN(S(=O)(=O)Cc2ccccc2)C1)N1CCN(Cc2ccccc2Cl)CC1`, the IC50 in assay [1] worked out at 9 µM.

On to `Cc1cccc(CN2CCN(C(=O)CN[C@H]3CCN(S(=O)(=O)Cc4ccccc4)C3)CC2)c1`, for which the IC50 in assay [1] amounted to 11.3 µM.

On to `CN[C@@H]1C[C@H]2O[C@@](C)([C@@H]1OC)n1c3ccccc3c3c4c(c5c6ccccc6n2c5c31)C(=O)NC4`, for which the inhibition in assay [3] is 90.2%.

Source of the values: ChEMBL document CHEMBL1759999, “Exploration of (S)-3-aminopyrrolidine as a potentially interesting scaffold for discovery of novel Abl and PI3K dual inhibitors” (Eur J Med Chem, 2011).
